Results as given in ChEMBL document CHEMBL1156343, “Bioactive acridone alkaloids from Swinglea glutinosa” (J Nat Prod, 2001).
pIC50: −log10 of the molar value.

Assays:
Plasmodium falciparum [1] = test: Antiplasmodial activity after 24 hrs against chloroquine-resistant Plasmodium falciparum FcM29 by [3H]hypoxanthine uptake; type: functional, organism-based
How it was run: (§1)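 P. falciparum continuously cultured in human O± red cells, 1% hematocrit, RPMI 1640 with 25 mM Hepes, 30 mM NaHCO3, 5% human AB+ serum. Cultures synchronized daily by gelatine flotation and 5% sorbitol lysis. Tested mostly at ring stage, 0.5-1% parasitemia. DMSO stocks diluted serum-free to final 50-0.01 µg/mL (DMSO ≤1%). Three experiments in triplicate. IC50 read graphically from concentration versus percent inhibition curves.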

[2] = Selectivity index, ratio of ED50 for human HeLa cells to IC50 for Plasmodium falciparum Nigerian after 24 hrs by [3H]hypoxanthine incorporation assay; type: functional
How it was run: (§2)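 Ratio of HeLa ED50 to P. falciparum Nigerian-strain IC50 at the same exposure time (24 or 72 h). For the parasite, ring-stage cultures synchronized by gelatine flotation and sorbitol were used at 0.5–1% parasitemia and 1% hematocrit in human red cells with 5% AB+ serum. Compounds ran at final 50–0.01 μg/mL. Growth was read by [3H]-hypoxanthine incorporation, and IC50 was read graphically from inhibition curves.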

Plasmodium falciparum [3] = test: Antiplasmodial activity after 24 hrs against chloroquine-sensitive Plasmodium falciparum Nigerian by [3H]hypoxanthine uptake; type: functional, organism-based; how it was run: as §1
[4] = Cytotoxicity against human HeLa cells after 72 hrs by [3H]hypoxanthine incorporation assay; type: cell-based; conditions: read-out: ED50
How it was run: (§3)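 HeLa cells grown in RPMI 1640 with 25 mM Hepes, 30 mM NaHCO3 and 5% fetal calf serum. After trypsinization, cells were seeded at 2×10^4 cells/well. Compounds were taken from 10 mg/mL DMSO stocks and diluted in serum-free medium to final 100–0.02 μg/mL (DMSO ≤1% final). Growth was read by [3H]-hypoxanthine incorporation at 24 and 72 h against untreated wells. Three experiments, each in triplicate.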

Plasmodium falciparum [5] = test: Antiplasmodial activity after 72 hrs against chloroquine-sensitive Plasmodium falciparum Nigerian by [3H]hypoxanthine uptake; type: functional, organism-based; how it was run: as §1
[6] = Cytotoxicity against human HeLa cells after 24 hrs by [3H]hypoxanthine incorporation assay; type: cell-based; conditions: read-out: ED50; how it was run: as §3
[7] = Selectivity index, ratio of ED50 for human HeLa cells to IC50 for Plasmodium falciparum Nigerian after 72 hrs by [3H]hypoxanthine incorporation assay; type: functional; how it was run: as §2
Plasmodium falciparum [8] = test: Antiplasmodial activity against chloroquine-resistant Plasmodium falciparum FcM29 after 72 hrs by [3H]hypoxanthine uptake; type: functional, organism-based; how it was run: as §1

CC(C)=CCc1c(O)cc2c(c1O)c(=O)c1c(CC=C(C)C)ccc(O)c1n2C
pIC50 (Plasmodium falciparum [1]): 5.10 | Ratio [2]: 9 | pIC50 (Plasmodium falciparum [3]): 5.28 | CC50 at 72 h [4]: 52.2 µM | pIC50 (Plasmodium falciparum [5]): 5.25 | CC50 at 24 h [6]: 47.2 µM | Ratio [7]: 9.4 | pIC50 (Plasmodium falciparum [8]): 5.15

Cn1c2c(O)cccc2c(=O)c2c(O)cc3c(c21)C=CC(C)(C)O3
pIC50 (Plasmodium falciparum [1]): 4.99 | Ratio [2]: 7.7 | pIC50 (Plasmodium falciparum [3]): 4.95 | CC50 at 72 h [4]: 78 µM | pIC50 (Plasmodium falciparum [5]): 5.06 | CC50 at 24 h [6]: 85.5 µM | Ratio [7]: 9 | pIC50 (Plasmodium falciparum [8]): 5.17

COc1c(O)c(CC=C(C)C)c(O)c2c(=O)c3cccc(O)c3n(C)c12 [GLYCOCITRINE-IV]
pIC50 (Plasmodium falciparum [1]): 5.70 | Ratio [2]: 0.3 | pIC50 (Plasmodium falciparum [3]): 5.60 | CC50 at 72 h [4]: 5.3 µM | pIC50 (Plasmodium falciparum [5]): 5.60 | CC50 at 24 h [6]: 0.71 µM | Ratio [7]: 2.1 | pIC50 (Plasmodium falciparum [8]): 5.64

CCN(CC)CCCC(C)Nc1ccnc2cc(Cl)ccc12 (centres undefined) [CHLOROQUINE PHOSPHATE]
CC50 at 72 h [4]: > 100 µM | CC50 at 24 h [6]: > 100 µM

COc1c(O)cc(O)c2c(=O)c3cccc(O)c3n(C)c12 [CITRUSININE-II]
pIC50 (Plasmodium falciparum [1]): 4.57 | Ratio [2]: 0.5 | pIC50 (Plasmodium falciparum [3]): 4.48 | CC50 at 72 h [4]: 35.1 µM | pIC50 (Plasmodium falciparum [5]): 4.70 | CC50 at 24 h [6]: 16.8 µM | Ratio [7]: 1.8 | pIC50 (Plasmodium falciparum [8]): 4.69
